Several values for one entry are separate records, joined by “and”; a condition that tells them apart may be missing. Equal entries are not always repeated.
Tested on: U2OS
Test: Multiplex assay against U2OS
Format: toxicity, cell-based
Conditions: human
Outline: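 On a CQ1 microscope at 37°C and 5% CO2, live cells were imaged after compound addition. They had been stained at seeding with Hoechst33342, BioTracker Green Microtubule Cytoskeleton Dye, MitoTracker Red and Annexin V Alexa Fluor 680. CellPathfinder machine-learning gating assigned cells to Hoechst high-intensity objects or normal cells, normal cells to healthy, pyknosed or fragmented nuclei, and pyknosed cells to mitotic or apoptotic. Tubulin, mitochondrial-mass and membrane-permeability phenotypes are per cents of healthy-nucleus cells.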

[1] = 12 h, 1 µM, compound concentration 1 uM
[2] = 12 h, 10 µM, compound concentration 10 uM
[3] = 24 h, 1 µM, compound concentration 1 uM
[4] = 24 h, 10 µM, compound concentration 10 uM
[5] = 48 h, 1 µM, compound concentration 1 uM
[6] = 48 h, 10 µM, compound concentration 10 uM

For `Cc1cc(C)c(NC(=O)C2CC3CCC2C3)c(C)c1` (stereo not given), which “Population Apoptotic (%)” value [1] is on record?
Its value is 35.29%.

What about the “Population Fragmented Nuclei (%)” value [1] of the same compound?
The value was 2.08% and 2.72%.

What about the “Population Healthy Nuclei (%)” value [1] of the same compound?
Its value is 89.09% and 88.04%.

And the “Population Hoechst High Intensity Objects (%)” value [1]?
The value was 0%.

And the “Population Membrane Permeable-Phenotype (%)” value [1]?
Its value is 1.75% and 1.23%.

What about the “Population Mitochondria Different-Phenotype (%)” value [1] of the same compound?
The value was 0.29% and 4.94%.

What about the “Population Mitotic Cells (%)” value [1] of the same compound?
Its value is 64.71%.

What about the “Population Normal (%)” value [1] of the same compound?
Its value is 100%.

What about the “Population Pyknosed Nuclei (%)” value [1] of the same compound?
The value was 8.83% and 9.24%.

What about the “Population Tubulin-Different-Phenotype (%)” value [1] of the same compound?
Its value is 2.04% and 0%.

And the “Total Cell Count” value [1]?
The value was 385 and 184.

What about the “Population Apoptotic (%)” value [2] of the same compound?
Its value is 50% and 36%.

And the “Population Fragmented Nuclei (%)” value [2]?
The value was 2.53% and 4.4%.

And the “Population Healthy Nuclei (%)” value [2]?
The value was 88.71% and 79.87%.

And the “Population Hoechst High Intensity Objects (%)” value [2]?
The value was 0%.

And the “Population Membrane Permeable-Phenotype (%)” value [2]?
Its value is 1.56% and 2.36%.

And the “Population Mitochondria Different-Phenotype (%)” value [2]?
Its value is 0.26% and 8.66%.

What about the “Population Mitotic Cells (%)” value [2] of the same compound?
The value was 50% and 64%.

What about the “Population Normal (%)” value [2] of the same compound?
Its value is 100%.

What about the “Population Pyknosed Nuclei (%)” value [2] of the same compound?
The value was 8.76% and 15.72%.

What about the “Population Tubulin-Different-Phenotype (%)” value [2] of the same compound?
The value was 0.52% and 1.57%.

What about the “Total Cell Count” value [2] of the same compound?
The value was 434 and 159.

What about the “Population Apoptotic (%)” value [3] of the same compound?
Its value is 42.86% and 36%.

What about the “Population Fragmented Nuclei (%)” value [3] of the same compound?
The value was 2.11% and 1.27%.

What about the “Population Healthy Nuclei (%)” value [3] of the same compound?
Its value is 84.48% and 88.19%.

And the “Population Hoechst High Intensity Objects (%)” value [3]?
The value was 0.19% and 0%.

And the “Population Membrane Permeable-Phenotype (%)” value [3]?
Its value is 1.36% and 1.91%.

And the “Population Mitochondria Different-Phenotype (%)” value [3]?
The value was 0.23% and 2.39%.

And the “Population Mitotic Cells (%)” value [3]?
The value was 57.14% and 64%.

What about the “Population Normal (%)” value [3] of the same compound?
The value was 99.81% and 100%.

What about the “Population Pyknosed Nuclei (%)” value [3] of the same compound?
The value was 13.41% and 10.55%.

And the “Population Tubulin-Different-Phenotype (%)” value [3]?
Its value is 0.91% and 0%.

What about the “Total Cell Count” value [3] of the same compound?
The value was 523 and 237.

What about the “Population Apoptotic (%)” value [4] of the same compound?
Its value is 34.38% and 46.43%.

And the “Population Fragmented Nuclei (%)” value [4]?
Its value is 2.9% and 2.49%.

And the “Population Healthy Nuclei (%)” value [4]?
The value was 86.2% and 83.58%.

What about the “Population Hoechst High Intensity Objects (%)” value [4] of the same compound?
Its value is 0.17% and 0%.

What about the “Population Membrane Permeable-Phenotype (%)” value [4] of the same compound?
Its value is 1.19%.

What about the “Population Mitochondria Different-Phenotype (%)” value [4] of the same compound?
Its value is 0.4% and 3.57%.

And the “Population Mitotic Cells (%)” value [4]?
Its value is 65.62% and 53.57%.

What about the “Population Normal (%)” value [4] of the same compound?
Its value is 99.83% and 100%.

What about the “Population Pyknosed Nuclei (%)” value [4] of the same compound?
The value was 10.9% and 13.93%.

What about the “Population Tubulin-Different-Phenotype (%)” value [4] of the same compound?
The value was 0.79% and 2.38%.

What about the “Total Cell Count” value [4] of the same compound?
The value was 588 and 201.

And the “Population Apoptotic (%)” value [5]?
Its value is 45% and 48.57%.

What about the “Population Fragmented Nuclei (%)” value [5] of the same compound?
Its value is 2.82% and 2%.

What about the “Population Healthy Nuclei (%)” value [5] of the same compound?
Its value is 88.83% and 89.25%.

What about the “Population Hoechst High Intensity Objects (%)” value [5] of the same compound?
The value was 0%.

What about the “Population Membrane Permeable-Phenotype (%)” value [5] of the same compound?
Its value is 2% and 1.96%.

And the “Population Mitochondria Different-Phenotype (%)” value [5]?
Its value is 0.12% and 3.08%.

What about the “Population Mitotic Cells (%)” value [5] of the same compound?
The value was 55% and 51.43%.

What about the “Population Normal (%)” value [5] of the same compound?
The value was 100%.

And the “Population Pyknosed Nuclei (%)” value [5]?
Its value is 8.35% and 8.75%.

What about the “Population Tubulin-Different-Phenotype (%)” value [5] of the same compound?
Its value is 1.53% and 0.28%.

And the “Total Cell Count” value [5]?
Its value is 958 and 400.

And the “Population Apoptotic (%)” value [6]?
Its value is 38.02% and 53.12%.

What about the “Population Fragmented Nuclei (%)” value [6] of the same compound?
Its value is 3.32% and 3.75%.

What about the “Population Healthy Nuclei (%)” value [6] of the same compound?
The value was 86.1% and 87.03%.

What about the “Population Hoechst High Intensity Objects (%)” value [6] of the same compound?
The value was 0%.

What about the “Population Membrane Permeable-Phenotype (%)” value [6] of the same compound?
The value was 1.52% and 2.32%.

And the “Population Mitochondria Different-Phenotype (%)” value [6]?
Its value is 0.1% and 3.97%.

And the “Population Mitotic Cells (%)” value [6]?
The value was 61.98% and 46.88%.

What about the “Population Normal (%)” value [6] of the same compound?
Its value is 100%.

And the “Population Pyknosed Nuclei (%)” value [6]?
The value was 10.58% and 9.22%.

And the “Population Tubulin-Different-Phenotype (%)” value [6]?
The value was 1.22% and 1.99%.

From ChEMBL document CHEMBL5724801, “EUbOPEN Chemogenomics Library - Multiplex” (2024)
